Data published in ChEMBL document CHEMBL1125138, “1,3-Dialkyl-3-acyltriazenes, a novel class of antineoplastic alkylating agents” (J Med Chem, 1990).

Key:
[1] = tested on: A549; test: Evaluated for the antineoplastic activity against A549 lung (nonsmall cell) tumor xenograft in nude mice after administering 3 injections (intra peritoneally) at a dose of 200 mg/kg; assay type: functional, Homo sapiens
Procedure, shortened: (§1)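 Nude mice bearing human tumor xenografts; compound given intraperitoneally as three injections at 4-day intervals. Antitumor activity expressed as % T/C at each dose level. Performed under the NCI Developmental Therapeutics Program.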

[2] = tested on: A549; test: Evaluated for the antineoplastic activity against A549 lung (nonsmall cell) tumor xenograft in nude mice after administering 3 injections (intra peritoneally) at a dose of 100 mg/kg; assay type: functional, Homo sapiens; procedure, shortened: as §1
[3] = tested on: A498; test: Evaluated for the inhibitory concentration required to cause growth inhibition of A498Rem- renal cell line using the MTT Cytotoxicity Assay; assay type: functional, cell-based; conditions: Homo sapiens
Procedure, shortened: (§2)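 MTT microculture tetrazolium growth assay on human cell lines and normal fibroblasts. Cells seeded at 1000 cells/well, with compound added 24 h after plating. Cultures then incubated a further 6 days at 37 °C before MTT read-out of growth versus untreated cells.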

[4] = tested on: A-427; test: Evaluated for the inhibitory concentration required to cause growth inhibition of A427Mer- cell line of lung using the MTT Cytotoxicity Assay; assay type: functional, cell-based; conditions: Homo sapiens; procedure, shortened: as §2
[5] = tested on: A704; test: Evaluated for the inhibitory concentration required to cause growth inhibition of A704Rem- renal cell line using the MTT Cytotoxicity Assay; assay type: functional, cell-based; conditions: Homo sapiens; procedure, shortened: as §2
[6] = tested on: A673; test: Evaluated for the inhibitory concentration required to cause growth inhibition of A673Mer+ sarcoma cell line using the MTT Cytotoxicity Assay; assay type: functional, cell-based; conditions: Homo sapiens; procedure, shortened: as §2
[7] = tested on: A 172; test: Evaluated for the inhibitory concentration required to cause growth inhibition of A172Mer- cell line of central nervous system (CNS) using the MTT Cytotoxicity Assay; assay type: functional, cell-based; conditions: Homo sapiens; procedure, shortened: as §2
[8] = tested on: CCD 19Lu; test: Evaluated for the inhibitory concentration required to cause growth inhibition of CCD-19Lu fibroblasts cell line using the MTT Cytotoxicity Assay; assay type: functional, cell-based; conditions: Homo sapiens; procedure, shortened: as §2
[9] = tested on: DOD-1; test: Evaluated for the inhibitory concentration required to cause growth inhibition of DOD-1 breast cell line using the MTT Cytotoxicity Assay; assay type: functional, cell-based; conditions: Homo sapiens; procedure, shortened: as §2
[10] = tested on: NCI-H460; test: Evaluated for the inhibitory concentration required to cause growth inhibition of H460 cell line of lung using the Microculture Tetrazolium (MTT) Cytotoxicity Assay; assay type: functional, cell-based; conditions: Homo sapiens; procedure, shortened: as §2
[11] = tested on: NCI-H358; test: Evaluated for the inhibitory concentration required to cause growth inhibition of H358M cell line of lung using the Microculture Tetrazolium (MTT) Cytotoxicity Assay; assay type: functional, cell-based; conditions: Homo sapiens; procedure, shortened: as §2
[12] = tested on: NCI-H125; test: Evaluated for the inhibitory concentration required to cause growth inhibition of H125 cell line of lung using the Microculture Tetrazolium (MTT) Cytotoxicity Assay; assay type: functional, cell-based; conditions: Homo sapiens; procedure, shortened: as §2
[13] = tested on: NCI-H322M; test: Evaluated for the inhibitory concentration required to cause growth inhibition of H322M cell line of lung using the Microculture Tetrazolium (MTT) Cytotoxicity Assay; assay type: functional, cell-based; conditions: Homo sapiens; procedure, shortened: as §2
[14] = tested on: NCI-H23; test: Evaluated for the inhibitory concentration required to cause growth inhibition of H23 cell line of lung using the Microculture Tetrazolium (MTT) Cytotoxicity Assay; assay type: functional, cell-based; conditions: Homo sapiens; procedure, shortened: as §2
[15] = Evaluated for the antineoplastic activity against LOX amelanotic melanoma tumor xenograft in nude mice after administering 3 injections (intra peritoneally) at a dose of 12.5 mg/kg; assay type: functional, Homo sapiens; procedure, shortened: as §1
[16] = Evaluated for the antineoplastic activity against LOX amelanotic melanoma tumor xenograft in nude mice after administering 3 injections (intra peritoneally) at a dose of 25 mg/kg; assay type: functional, Homo sapiens; procedure, shortened: as §1
[17] = Evaluated for the antineoplastic activity against LOX amelanotic melanoma tumor xenograft in nude mice after administering 3 injections (intra peritoneally) at a dose of 50 mg/kg; assay type: functional, Homo sapiens; procedure, shortened: as §1
[18] = Evaluated for the antineoplastic activity against LX-1 lung (small cell) tumor xenograft in nude mice after administering 3 injections (intra peritoneally) at a dose of 100 mg/kg; assay type: functional, Homo sapiens; procedure, shortened: as §1
[19] = Evaluated for the antineoplastic activity against LX-1 lung (small cell) tumor xenograft in nude mice after administering 3 injections (intra peritoneally) at a dose of 25 mg/kg; assay type: functional, Homo sapiens; procedure, shortened: as §1
[20] = Evaluated for the antineoplastic activity against LX-1 lung (small cell) tumor xenograft in nude mice after administering 3 injections (intra peritoneally) at a dose of 50 mg/kg; assay type: functional, Homo sapiens; procedure, shortened: as §1
[21] = tested on: LOX IMVI; test: Evaluated for the inhibitory concentration required to cause growth inhibition of LOX melanoma cell line using the MTT Cytotoxicity Assay; assay type: functional, cell-based; conditions: Homo sapiens; procedure, shortened: as §2
[22] = Evaluated for the antineoplastic activity against LOX amelanotic melanoma tumor xenograft in nude mice after administering 3 injections (intra peritoneally) at a dose of 100 mg/kg; assay type: functional, Homo sapiens; procedure, shortened: as §1
[23] = tested on: MCF7; test: Evaluated for the inhibitory concentration required to cause growth inhibition of MCF-7 breast cell line using the MTT Cytotoxicity Assay; assay type: functional, cell-based; conditions: Homo sapiens; procedure, shortened: as §2
[24] = tested on: MAR BEL fibroblasts cell line; test: Evaluated for the inhibitory concentration required to cause growth inhibition of MAR BEL fibroblasts cell line using the MTT Cytotoxicity Assay; assay type: functional, cell-based; conditions: Homo sapiens; procedure, shortened: as §2
[25] = tested on: L1210; test: Evaluated for the antineoplastic activity against L1210 leukemia tumor xenograft in nude mice after administering 5 injections (intra peritoneally) at a dose of 21.6 mg/kg; assay type: functional, Mus musculus
Procedure, shortened: (§3)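 Mice bearing L1210 leukemia dosed intraperitoneally once daily for 5 successive days (five injections). Activity reported as % T/C at each dose. Performed under the NCI Developmental Therapeutics Program.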

[26] = Evaluated for the antineoplastic activity against M5 sarcoma tumor xenograft in nude mice after administering 4 injections (intra peritoneally) at a dose of 12.5 mg/kg; assay type: functional, Mus musculus
Procedure, shortened: (§4)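 M5 sarcoma-bearing mice given four intraperitoneal injections at 4-day intervals. Activity reported as % T/C per dose. Performed under the NCI Developmental Therapeutics Program.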

[27] = Evaluated for the antineoplastic activity against M5 sarcoma tumor xenograft in nude mice after administering 4 injections (intra peritoneally) at a dose of 25 mg/kg; assay type: functional, Mus musculus; procedure, shortened: as §4
[28] = Evaluated for the antineoplastic activity against M5 sarcoma tumor xenograft in nude mice after administering 4 injections (intra peritoneally) at a dose of 50 mg/kg; assay type: functional, Mus musculus; procedure, shortened: as §4
[29] = tested on: L1210; test: Evaluated for the antineoplastic activity against L1210 leukemia tumor xenograft in nude mice after administering 5 injections (intra peritoneally) at a dose of 36 mg/kg; assay type: functional, Mus musculus; procedure, shortened: as §3
[30] = tested on: L1210; test: Evaluated for the antineoplastic activity against L1210 leukemia tumor xenograft in nude mice after administering 5 injections (intra peritoneally) at a dose of 60 mg/kg; assay type: functional, Mus musculus; procedure, shortened: as §3
[31] = tested on: NCI/ADR-RES; test: Evaluated for the inhibitory concentration required to cause growth inhibition of MCF-7ADR breast cell line using the MTT Cytotoxicity Assay; assay type: functional, cell-based; conditions: Homo sapiens; procedure, shortened: as §2
[32] = tested on: MX1; test: Evaluated for the antineoplastic activity against MX-1 mammary tumor xenograft in nude mice after administering 3 injections (intra peritoneally) at a dose of 150 mg/kg; assay type: functional, Homo sapiens; procedure, shortened: as §1
[33] = tested on: MX1; test: Evaluated for the antineoplastic activity against MX-1 mammary tumor xenograft in nude mice after administering 3 injections (intra peritoneally) at a dose of 300 mg/kg; assay type: functional, Homo sapiens; procedure, shortened: as §1
[34] = tested on: Malme-3M; test: Evaluated for the inhibitory concentration required to cause growth inhibition of MALME-3M melanoma cell line using the MTT Cytotoxicity Assay; assay type: functional, cell-based; conditions: Homo sapiens; procedure, shortened: as §2
[35] = tested on: OVCAR-4; test: Evaluated for the inhibitory concentration required to cause growth inhibition of OVCAR-4 ovarian cell line using the MTT Cytotoxicity Assay; assay type: functional, cell-based; conditions: Homo sapiens; procedure, shortened: as §2
[36] = tested on: OVCAR-3; test: Evaluated for the inhibitory concentration required to cause growth inhibition of OVCAR-3 ovarian cell line using the MTT Cytotoxicity Assay; assay type: functional, cell-based; conditions: Homo sapiens; procedure, shortened: as §2
[37] = tested on: HOS-TE85; test: Evaluated for the inhibitory concentration required to cause growth inhibition of TE85Mer+ sarcoma cell line using the MTT Cytotoxicity Assay; assay type: functional, cell-based; conditions: Homo sapiens; procedure, shortened: as §2
[38] = tested on: TE-671; test: Evaluated for the inhibitory concentration required to cause growth inhibition of TE-671 cell line of central nervous system (CNS)using the MTT Cytotoxicity Assay; assay type: functional, cell-based; conditions: Homo sapiens; procedure, shortened: as §2
[39] = tested on: WiDr; test: Evaluated for the inhibitory concentration required to cause growth inhibition of WiDR colon cell line using the MTT Cytotoxicity Assay; assay type: functional, cell-based; conditions: Homo sapiens
Procedure, shortened: (§5)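 MTT cell-growth assay in human cell lines: cells harvested and seeded at 1000 cells/well in 96-well plates. Compound added after 24 h, then cultures incubated a further 6 days at 37 °C. Growth measured with and without agent.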

[40] = tested on: U-251; test: Evaluated for the inhibitory concentration required to cause growth inhibition of U251 cell line of central nervous system (CNS) using the MTT Cytotoxicity Assay; assay type: functional, cell-based; conditions: Homo sapiens; procedure, shortened: as §5
[41] = tested on: RPMI-7951; test: Evaluated for the inhibitory concentration required to cause growth inhibition of RPMI7951 melanoma cell line using the MTT Cytotoxicity Assay; assay type: functional, cell-based; conditions: Homo sapiens; procedure, shortened: as §2
[42] = tested on: SK-MEL-5; test: Evaluated for the inhibitory concentration required to cause growth inhibition of SK-MEL-5 melanoma cell line using the MTT Cytotoxicity Assay; assay type: functional, cell-based; conditions: Homo sapiens; procedure, shortened: as §2
[43] = tested on: A549; test: Evaluated for the inhibitory concentration required to cause growth inhibition of A549Rem- cell line of lung using the MTT Cytotoxicity Assay; assay type: functional, cell-based; conditions: Homo sapiens; procedure, shortened: as §2
[44] = tested on: NCI-H522 (Homo sapiens); test: Evaluated for the inhibitory concentration required to cause growth inhibition of H522 cell line of lung using the Microculture Tetrazolium (MTT) Cytotoxicity Assay

## C/N=N\N(C)C(=O)NC
[1]
  T/C: -27%
[2]
  T/C: 8%
[3]
  IC50: 37 µM
[4]
  IC50: 9 µM
[5]
  IC50: 55 µM
[6]
  IC50: 50 µM
[7]
  IC50: 24 µM
[8]
  IC50: 70 µM
[9]
  IC50: 38 µM
[10]
  IC50: 70 µM
[11]
  IC50: 75 µM
[12]
  IC50: 50 µM
[13]
  IC50: 42 µM
[14]
  IC50: 22 µM
[15]
  T/C: 131%
[16]
  T/C: 154%
[17]
  T/C: 188%
[18]
  T/C: -55%
[19]
  T/C: 6%
[20]
  T/C: -34%
[21]
  IC50: 19 µM
[22]
  T/C: 230%
[23]
  IC50: 30 µM
[24]
  IC50: 65 µM
[25]
  T/C: 132%
[26]
  T/C: 136%
[27]
  T/C: 158%
[28]
  T/C: 177%
[29]
  T/C: 146%
[30]
  T/C: 186%
[31]
  IC50: 35 µM
[32]
  T/C: 15%
[33]
  T/C: -13%
[34]
  IC50: 22 µM
[35]
  IC50: 35 µM
[36]
  IC50: 40 µM
[37]
  IC50: 35 µM
[38]
  IC50: 46 µM
[39]
  IC50: 30 µM
[40]
  IC50: 33 µM
[41]
  IC50: 37 µM
[42]
  IC50: 20 µM
[43]
  IC50: 60 µM
[44]
  IC50: 24 µM

## C/N=N\N(C)C(C)=O
[3]
  IC50: 48 µM
[4]
  IC50: 11 µM
[5]
  IC50: 55 µM
[6]
  IC50: 65 µM
[8]
  IC50: 77 µM
[9]
  IC50: 60 µM
[10]
  IC50: 75 µM
[11]
  IC50: 100 µM
[12]
  IC50: 53 µM
[13]
  IC50: 55 µM
[14]
  IC50: 42 µM
[21]
  IC50: 30 µM
[23]
  IC50: 37 µM
[24]
  IC50: 80 µM
[31]
  IC50: 40 µM
[34]
  IC50: 25 µM
[35]
  IC50: 45 µM
[36]
  IC50: 55 µM
[37]
  IC50: 40 µM
[38]
  IC50: 7 µM
[39]
  IC50: 40 µM
[40]
  IC50: 42 µM
[41]
  IC50: 60 µM
[42]
  IC50: 37 µM
[43]
  IC50: 55 µM
[44]
  IC50: 30 µM
